We go through one compound from ChEMBL document CHEMBL1914304 (J Med Chem, 2011).

Each structure is given as a SMILES string.

One series addresses T1, Kir2.1 (Homo sapiens, UniProt P63252).
T1 sequence (P63252 whole entry): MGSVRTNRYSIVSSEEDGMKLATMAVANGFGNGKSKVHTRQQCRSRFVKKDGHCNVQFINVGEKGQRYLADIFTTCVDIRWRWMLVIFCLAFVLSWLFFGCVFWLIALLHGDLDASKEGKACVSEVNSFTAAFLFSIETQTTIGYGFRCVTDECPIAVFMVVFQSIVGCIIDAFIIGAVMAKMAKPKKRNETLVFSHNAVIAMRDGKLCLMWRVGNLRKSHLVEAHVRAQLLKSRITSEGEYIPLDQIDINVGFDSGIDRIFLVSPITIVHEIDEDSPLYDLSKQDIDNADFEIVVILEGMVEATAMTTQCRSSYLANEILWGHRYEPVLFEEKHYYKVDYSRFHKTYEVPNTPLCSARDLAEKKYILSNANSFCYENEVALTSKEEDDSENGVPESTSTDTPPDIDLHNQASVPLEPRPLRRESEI
Nature of the series: Inhibition of Kir2.1 at 10 uM after 5 mins by patch clamp assay. Summed up:
(§1)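 Cardiac ion channel panel run by a contract lab on an automated parallel patch-clamp system at room temperature. Each of 12 cardiac channels was tested with 10 µM compound for 5 min exposure, in two cells per channel (n ≥ 2). Values are reported as mean % inhibition.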

For series [1], the target named is Sulfonylurea receptor 2, Kir6.2 (Homo sapiens) (UniProt Q14654+O60706). Nature of the series: Inhibition of Kir6.2/SUR2A at 10 uM after 5 mins by patch clamp assay. Summed up:
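Fixed-concentration screen across a panel of 12 cloned cardiac ion channels. The compound was tested at 10 µM for 5 min exposure at room temperature by automated parallel patch clamp, in two cells (n ≥ 2) per channel. Values are mean percent inhibition of channel current.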

Series [2] concerns the target T2, Potassium/sodium hyperpolarization-activated cyclic nucleotide-gated channel 2 (Homo sapiens) (UniProt Q9UL51).
T2 sequence (whole entry): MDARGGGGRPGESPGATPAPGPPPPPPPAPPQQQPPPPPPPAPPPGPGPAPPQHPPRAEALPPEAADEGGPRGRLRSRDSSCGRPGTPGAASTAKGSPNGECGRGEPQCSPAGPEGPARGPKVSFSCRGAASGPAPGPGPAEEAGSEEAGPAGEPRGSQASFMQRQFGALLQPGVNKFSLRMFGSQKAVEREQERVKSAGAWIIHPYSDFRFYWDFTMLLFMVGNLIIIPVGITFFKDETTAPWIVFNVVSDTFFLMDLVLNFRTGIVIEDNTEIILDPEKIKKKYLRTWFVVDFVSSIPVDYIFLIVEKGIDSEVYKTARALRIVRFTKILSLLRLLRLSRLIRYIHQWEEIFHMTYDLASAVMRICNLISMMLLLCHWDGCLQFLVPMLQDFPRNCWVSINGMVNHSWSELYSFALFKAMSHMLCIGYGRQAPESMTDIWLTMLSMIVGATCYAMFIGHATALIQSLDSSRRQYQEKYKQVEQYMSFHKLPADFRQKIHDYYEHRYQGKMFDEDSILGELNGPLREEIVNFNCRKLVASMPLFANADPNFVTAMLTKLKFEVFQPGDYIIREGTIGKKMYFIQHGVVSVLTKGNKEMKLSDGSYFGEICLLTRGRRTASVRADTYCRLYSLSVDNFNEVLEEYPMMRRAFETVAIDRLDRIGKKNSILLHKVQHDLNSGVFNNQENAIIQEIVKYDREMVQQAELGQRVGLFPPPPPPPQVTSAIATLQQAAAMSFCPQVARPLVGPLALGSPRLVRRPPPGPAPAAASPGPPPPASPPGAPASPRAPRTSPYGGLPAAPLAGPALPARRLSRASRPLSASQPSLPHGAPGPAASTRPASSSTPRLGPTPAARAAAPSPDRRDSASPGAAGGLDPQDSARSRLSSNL
Put plainly: Inhibition of HCN2 at 10 uM after 5 mins by patch clamp assay. Summed up: as §1

For `CCCNCC(O)COc1ccccc1C(=O)CCc1ccccc1` (racemic) [PROPAFENONE], at Kir2.1, the inhibition at 5 min, 10 µM is 0.2%. In addition, the inhibition in series [1] was 89.6%; in series [2], 47.8%.
